# Results published in ChEMBL document CHEMBL1135410, “Adenine nucleotide analogues locked in a Northern methanocarba conformation: enhanced stability and potency as P2Y(1) receptor agonists” (J Med Chem, 2002).
# The source made the active and inactive calls. The rule behind the calls is not given here.
# Columns and labels:
# [1] = target: P2Y purinoceptor 1 (Meleagris gallopavo) (UniProt P49652); test: Agonist activity by measuring Purinoceptor P2Y1-promoted phospholipase C activity in turkey erythrocyte membranes; No effect as either agonist or antagonist at 10 uM; assay type: functional, cell membranes
# Procedure, shortened: (§1)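 Turkey erythrocytes labelled 18–24 h at 37 °C with 2-[3H]myo-inositol in inositol-free DMEM. Ghosts (about 175 μg protein) incubated 5 min at 30 °C in pH 7.0 Hepes/KCl buffer with EGTA, CaCl2 and MgSO4, plus 1 μM GTPγS and the agonist. Total [3H]inositol phosphates separated by anion exchange. EC50 from four-parameter logistic fit, at least three experiments.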
# [2] = target: T1, P2Y purinoceptor 1 (Homo sapiens, UniProt P47900); test: Agonist activity by measuring inositol phosphate accumulation in 1321N1 human astrocytoma cells stably expressing human P2Y purinoceptor 1; No effect as either agonist or antagonist at 10 uM; assay type: functional
# Procedure, shortened: (§2)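 Inositol phosphate accumulation measured in 1321N1 human astrocytoma cells stably expressing human P2Y1, P2Y2, P2Y4 or P2Y11 receptor. Full concentration–effect curves, repeated in at least three separate experiments run in duplicate or triplicate. EC50 from four-parameter logistic fit. Relative efficacy (%) taken against a maximal effective concentration of UTP or UDP in the same experiment.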
# [3] = species on record: Rattus norvegicus; test: Hydrolysis rate of compound as substrate of purified recombinant rat Ecto-5'-nucleotidase; assay type: functional; parameters: scale not given: the % may be the effect or the level left
# Procedure, shortened: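 Purified baculovirus-expressed rat ecto-5′-nucleotidase (0.5 μg) incubated 10 min at 37 °C with 100 μM (final) substrate in Tris-buffered saline containing 0.4 mM MgCl2, pH 7.4. Reaction stopped with 5% TCA. Released inorganic phosphate measured by the Lanzetta method. Activity expressed relative to AMP (100%). Two experiments, each in duplicate.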
# [4] = target: P2Y purinoceptor 4 (Homo sapiens) (UniProt P51582); test: Agonist activity by measuring inositol phosphate accumulation in 1321N1 human astrocytoma cells stably expressing human P2Y purinoceptor 4; No effect as either agonist or antagonist at 10 uM; assay type: functional; procedure, shortened: as §2
# [5] = target: T2, P2Y purinoceptor 11 (Homo sapiens) (UniProt Q96G91); test: Agonist activity by measuring inositol phosphate accumulation in 1321N1 human astrocytoma cells stably expressing human P2Y purinoceptor 11; No effect as either agonist or antagonist at 10 uM; assay type: functional; procedure, shortened: as §2
# T2 sequence (whole entry): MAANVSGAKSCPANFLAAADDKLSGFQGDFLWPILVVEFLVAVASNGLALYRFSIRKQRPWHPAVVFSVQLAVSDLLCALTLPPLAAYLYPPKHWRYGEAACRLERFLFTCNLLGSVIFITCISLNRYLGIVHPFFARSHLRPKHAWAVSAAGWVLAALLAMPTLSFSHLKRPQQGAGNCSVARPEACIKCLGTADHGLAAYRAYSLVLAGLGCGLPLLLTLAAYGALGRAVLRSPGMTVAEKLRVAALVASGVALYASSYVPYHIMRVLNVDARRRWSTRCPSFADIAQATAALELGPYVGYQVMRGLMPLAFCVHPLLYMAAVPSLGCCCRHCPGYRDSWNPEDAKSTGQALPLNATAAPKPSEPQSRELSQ
# [6] = target: T3, P2Y purinoceptor 2 (Homo sapiens, UniProt P41231); test: Agonist activity by measuring inositol phosphate accumulation in 1321N1 human astrocytoma cells stably expressing human P2Y purinoceptor 2r; No effect as either agonist or antagonist at 10 uM; assay type: functional; procedure, shortened: as §2
# [7] = target: T1, P2Y purinoceptor 1; test: Accumulation of inositol phosphate in 1321N1 astrocytoma cells expressing human P2Y1 purinoceptor; assay type: cell-based; procedure, shortened: as §2
# [8] = target: P2Y purinoceptor 1 (Meleagris gallopavo, UniProt P49652); test: Activation of Purinoceptor P2Y1-mediated phospholipase C in turkey erythrocyte membranes; assay type: cell membranes
# Procedure, shortened: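 Turkey erythrocytes labelled 18–24 h at 37 °C with 2-[3H]myo-inositol in inositol-free DMEM. Total [3H]inositol phosphates separated by anion exchange. EC50 from four-parameter logistic fit, at least three experiments.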
# [9] = target: T3, P2Y purinoceptor 2; test: Agonist activity by measuring inositol phosphate accumulation in 1321N1 human astrocytoma cells stably expressing human P2Y purinoceptor 2; assay type: functional; procedure, shortened: as §2
# [10] = target: T4, Ectonucleoside triphosphate diphosphohydrolase 1 (Rattus norvegicus) (UniProt P97687); test: Hydrolysis rate as substrate of rat Ectonucleoside triphosphate diphosphohydrolase 1 (NTPDase 1) (Ecto-apyrase); parameters: scale not given: the % may be the effect or the level left
# T4 sequence (whole entry): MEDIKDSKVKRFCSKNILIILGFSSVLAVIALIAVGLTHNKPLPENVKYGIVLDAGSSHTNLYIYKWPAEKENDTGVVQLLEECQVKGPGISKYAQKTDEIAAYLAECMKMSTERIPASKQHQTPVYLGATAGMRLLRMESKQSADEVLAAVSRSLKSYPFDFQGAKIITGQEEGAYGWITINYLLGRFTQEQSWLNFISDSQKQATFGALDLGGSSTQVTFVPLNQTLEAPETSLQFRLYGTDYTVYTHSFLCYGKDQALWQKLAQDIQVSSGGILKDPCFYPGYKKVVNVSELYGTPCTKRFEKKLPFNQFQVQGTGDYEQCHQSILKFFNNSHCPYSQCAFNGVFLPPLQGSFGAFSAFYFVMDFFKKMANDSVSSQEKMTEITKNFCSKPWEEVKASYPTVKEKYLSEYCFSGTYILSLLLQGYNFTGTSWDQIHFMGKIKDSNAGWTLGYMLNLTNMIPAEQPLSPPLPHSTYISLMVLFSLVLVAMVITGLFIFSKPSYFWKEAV
# Procedure, shortened: (§3)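 Intact CHO cells stably expressing rat NTPDase1 or NTPDase2, seeded 24 h before assay. Incubated at 37 °C in Hepes-buffered saline, pH 7.4, with nucleotide substrate. Supernatant aliquots taken over time and analysed by HPLC at 260 nm. Rate expressed relative to ATP (100%). Nontransfected CHO cells served as control. Two experiments, each in duplicate.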
# [11] = target: T5, Ectonucleoside triphosphate diphosphohydrolase 2 (Rattus norvegicus) (UniProt O35795); test: Hydrolysis rate as substrate of rat Ectonucleoside triphosphate diphosphohydrolase 2 (NTPDase 2) (Ecto-apyrase); parameters: scale not given: the % may be the effect or the level left; procedure, shortened: as §3
# T5 sequence (whole entry): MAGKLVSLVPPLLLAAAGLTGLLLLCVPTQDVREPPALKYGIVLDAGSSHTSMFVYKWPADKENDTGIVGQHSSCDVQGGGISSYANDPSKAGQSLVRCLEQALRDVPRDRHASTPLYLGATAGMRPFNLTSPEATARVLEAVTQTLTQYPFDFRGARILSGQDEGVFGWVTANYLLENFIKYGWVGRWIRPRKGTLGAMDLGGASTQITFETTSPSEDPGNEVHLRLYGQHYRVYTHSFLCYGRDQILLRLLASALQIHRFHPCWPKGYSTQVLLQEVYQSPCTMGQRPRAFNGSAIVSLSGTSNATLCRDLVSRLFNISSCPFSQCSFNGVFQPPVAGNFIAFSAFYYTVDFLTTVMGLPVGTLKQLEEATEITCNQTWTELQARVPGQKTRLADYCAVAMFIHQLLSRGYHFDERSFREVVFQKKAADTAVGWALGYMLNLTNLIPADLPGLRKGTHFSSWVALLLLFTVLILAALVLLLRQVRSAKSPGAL
# [12] = target: P2Y purinoceptor 1 (Meleagris gallopavo) (UniProt P49652); test: Agonist activity by measuring Purinoceptor P2Y1-promoted phospholipase C activity in turkey erythrocyte membranes; NE means no effect.; assay type: functional, cell membranes; procedure, shortened: as §1
# P2Y purinoceptor 1 (Meleagris gallopavo), sequence (P49652 whole entry): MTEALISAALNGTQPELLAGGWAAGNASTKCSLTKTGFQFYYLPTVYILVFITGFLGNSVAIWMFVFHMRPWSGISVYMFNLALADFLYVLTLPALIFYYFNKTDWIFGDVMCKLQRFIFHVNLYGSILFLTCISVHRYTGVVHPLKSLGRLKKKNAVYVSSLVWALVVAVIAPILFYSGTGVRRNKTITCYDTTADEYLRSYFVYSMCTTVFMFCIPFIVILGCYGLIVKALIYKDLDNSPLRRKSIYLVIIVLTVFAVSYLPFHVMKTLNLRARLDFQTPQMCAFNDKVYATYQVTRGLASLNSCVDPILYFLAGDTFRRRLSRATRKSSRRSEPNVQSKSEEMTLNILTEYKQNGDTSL
# P2Y purinoceptor 1 (Meleagris gallopavo, UniProt P49652), sequence (P49652 whole entry): as above
# T3 sequence (P41231 whole entry): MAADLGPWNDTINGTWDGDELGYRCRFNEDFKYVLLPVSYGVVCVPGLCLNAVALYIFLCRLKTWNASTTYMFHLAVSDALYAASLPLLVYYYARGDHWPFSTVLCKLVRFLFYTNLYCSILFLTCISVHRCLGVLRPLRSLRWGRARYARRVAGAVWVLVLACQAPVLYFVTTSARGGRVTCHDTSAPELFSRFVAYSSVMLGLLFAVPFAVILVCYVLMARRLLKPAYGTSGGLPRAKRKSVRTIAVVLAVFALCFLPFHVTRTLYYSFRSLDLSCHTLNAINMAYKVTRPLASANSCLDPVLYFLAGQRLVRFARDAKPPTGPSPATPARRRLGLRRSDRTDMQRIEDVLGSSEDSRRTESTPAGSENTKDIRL
# T1 sequence (P47900 whole entry): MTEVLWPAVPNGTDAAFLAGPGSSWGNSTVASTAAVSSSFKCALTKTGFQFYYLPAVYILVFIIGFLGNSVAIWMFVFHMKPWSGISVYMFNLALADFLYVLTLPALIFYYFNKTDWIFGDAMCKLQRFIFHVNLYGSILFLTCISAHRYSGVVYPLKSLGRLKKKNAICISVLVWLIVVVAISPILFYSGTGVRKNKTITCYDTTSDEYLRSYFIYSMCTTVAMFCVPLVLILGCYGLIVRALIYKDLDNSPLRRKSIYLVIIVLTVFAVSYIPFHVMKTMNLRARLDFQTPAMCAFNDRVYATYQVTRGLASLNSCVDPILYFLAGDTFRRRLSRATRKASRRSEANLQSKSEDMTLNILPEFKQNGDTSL
# P2Y purinoceptor 4 (Homo sapiens), sequence (P51582 whole entry): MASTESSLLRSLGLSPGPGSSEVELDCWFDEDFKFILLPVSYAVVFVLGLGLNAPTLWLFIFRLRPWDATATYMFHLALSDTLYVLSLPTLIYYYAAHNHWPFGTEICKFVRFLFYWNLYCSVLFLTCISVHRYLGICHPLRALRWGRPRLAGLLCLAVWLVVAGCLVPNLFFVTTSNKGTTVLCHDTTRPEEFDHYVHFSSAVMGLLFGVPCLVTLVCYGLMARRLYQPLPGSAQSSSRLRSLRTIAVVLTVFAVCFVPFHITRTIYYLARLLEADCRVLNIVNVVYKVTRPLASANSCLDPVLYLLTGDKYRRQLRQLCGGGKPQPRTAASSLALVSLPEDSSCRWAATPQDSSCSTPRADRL
smiles,measurement,setting,value
Nc1nc(Cl)nc2c1ncn2[C@@H]1O[C@H](COP(=O)(O)O)[C@@H](O)[C@H]1O,NE,[1],inactive
same,NE,[2],inactive
C[S+]([O-])c1nc(N)c2ncn(C3O[C@H](COP(=O)(O)O)[C@@H](O)[C@H]3O)c2n1 (stereo not given in full),NE,[1],inactive
same,NE,[2],inactive
Nc1ncnc2c1ncn2[C@@H]1O[C@H](COP(=O)(O)O)[C@@H](O)[C@H]1O,NE,[1],inactive
same,Activity,[3],100%
CSc1nc(N)c2ncn([C@@H]3O[C@H](COP(=O)(O)OP(=O)(O)O)[C@@H](O)[C@H]3O)c2n1,NE,[4],inactive
same,NE,[5],inactive
same,NE,[6],inactive
CSc1nc(N)c2ncn([C@H]3[C@H](O)[C@H](O)[C@@]4(COP(=O)(O)O)C[C@@H]34)c2n1,EC50,[7],590 nM
same,EC50,[8],1190 nM
same,NE,[5],inactive
CSc1nc(N)c2ncn([C@@H]3O[C@H](COP(=O)(O)OP(=O)(O)OP(=O)(O)O)[C@@H](O)[C@H]3O)c2n1,EC50,[7],34 nM
CNc1ncnc2c1ncn2C1C(O)C(O)[C@@]2(COP(=O)(O)OP(=O)(O)OP(=O)(O)O)C[C@@H]12 (stereo not given in full),EC50,[7],33 nM
same,EC50,[8],92 nM
same,EC50,[9],197 nM
CNC(=O)[C@@]12C[C@@H]1[C@@H](n1cnc3c(NC)nc(Cl)nc31)[C@H](O)[C@@H]2O,NE,[1],inactive
CSc1nc(N)c2ncn(C3C(O)C(O)[C@@]4(COP(=O)(O)OP(=O)(O)OP(=O)(O)O)C[C@@H]34)c2n1 (stereo not given in full),EC50,[7],23 nM
same,EC50,[8],3.7 nM
Nc1ncnc2c1ncn2[C@@H]1O[C@H](COP(=O)(O)OP(=O)(O)OP(=O)(O)O)[C@@H](O)[C@H]1O [ADENOSINE TRIPHOSPHATE],Activity,[10],100%
same,NE,[4],inactive
same,Activity,[11],100%
same,EC50,[9],85 nM
Nc1ncnc2c1ncn2[C@H]1[C@H](O)[C@H](O)[C@@]2(COP(=O)(O)O)C[C@H]12,NE,[12],inactive
same,Activity,[3],0.14%
